Measurements: PubChem BioAssay AID623889 (Vanderbilt Specialized Chemistry Center, 2012)
“And” between values parts separate entries of the source, which are not always exact repeats. Equal values may be shown once.

Target: Metabotropic glutamate receptor 4 (Rattus norvegicus) (UniProt P31423)
Assay: glutamate potency shift at mGlu4 – rat, HEK/GIRK cells, thallium flux, mGlu4 lead optimization, SAR follow-up (AID 623889)
Conditions: at 30 µM, stronger effect = higher value; for glutamate max response: glutamate fold shift, measured here: glutamate maximal response with compound
In short: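 incubation = compound pre-incubation about 2.5 min before glutamate addition | assay system = HEK cells stably co-expressing GIRK channel, M4 receptor and rat mGlu4 | technique = FluoZin-2 fluorescence thallium flux | dosing = one compound dose, 30 µM final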

Chain of Metabotropic glutamate receptor 4 (Rattus norvegicus) (P31423 whole entry, looked up): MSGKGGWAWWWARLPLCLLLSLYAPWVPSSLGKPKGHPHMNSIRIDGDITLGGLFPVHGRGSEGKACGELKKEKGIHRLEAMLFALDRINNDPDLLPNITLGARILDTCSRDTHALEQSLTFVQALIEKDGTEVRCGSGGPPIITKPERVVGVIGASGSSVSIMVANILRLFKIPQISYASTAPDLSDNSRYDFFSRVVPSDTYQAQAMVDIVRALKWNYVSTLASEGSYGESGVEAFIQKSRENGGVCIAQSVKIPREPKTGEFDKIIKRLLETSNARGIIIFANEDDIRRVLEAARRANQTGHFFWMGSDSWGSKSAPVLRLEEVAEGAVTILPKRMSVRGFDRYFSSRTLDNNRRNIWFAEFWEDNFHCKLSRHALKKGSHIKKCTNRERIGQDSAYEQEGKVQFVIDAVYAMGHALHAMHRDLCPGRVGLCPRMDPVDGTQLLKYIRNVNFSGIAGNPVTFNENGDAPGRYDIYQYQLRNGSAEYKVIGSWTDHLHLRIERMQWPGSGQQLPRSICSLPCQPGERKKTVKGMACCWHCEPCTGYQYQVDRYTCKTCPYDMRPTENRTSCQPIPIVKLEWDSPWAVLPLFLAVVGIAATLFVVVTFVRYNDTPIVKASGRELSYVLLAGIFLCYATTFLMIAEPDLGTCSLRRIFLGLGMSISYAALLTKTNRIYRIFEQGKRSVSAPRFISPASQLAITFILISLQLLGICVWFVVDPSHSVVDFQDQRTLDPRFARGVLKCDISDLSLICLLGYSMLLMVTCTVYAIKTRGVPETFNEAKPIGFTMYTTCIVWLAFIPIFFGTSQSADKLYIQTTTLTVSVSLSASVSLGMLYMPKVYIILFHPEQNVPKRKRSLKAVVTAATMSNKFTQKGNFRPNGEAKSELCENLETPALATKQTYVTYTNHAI

| SMILES | fold shift | glutamate max response |
| --- | --- | --- |
| Fc1cccc(Nc2noc3cccnc23)c1 | 8.9 | 93.6% |
| COc1cc(Nc2noc3cccnc23)ccc1Cl | 6.67 | 84.3% |
| O=C(Nc1ccc2c(c1)C(=O)NC2=O)c1ccccn1 | 2.52 | 105% |
| CC(C)N(C(=O)c1ccccn1)c1cccc(Cl)c1 | 3.16 | 108% |
| Clc1cccc(Nc2noc3cccnc23)c1 | 31.1 and 22.7 and 17.8 | 90.3% and 98.5% and 99.1% |
| FC(F)Oc1cccc(Nc2noc3cccnc23)c1 | 21.7 and 16.3 | 98.4% and 99.7% |

Second part, the molecule after the results:

| fold shift | glutamate max response | SMILES |
| --- | --- | --- |
| 4.02 | 87.2% | Clc1cccc(Nc2ncnc3cccnc23)c1 |
| 15.3 | 87.2% | Clc1ccc2nc(-c3ccccn3)[nH]c2c1 |
| 30.2 | 88.8% | O=C(Nc1cccc(Cl)c1)c1ccccn1 |
| 11.9 | 103% | O=C(Nc1ccc2cn[nH]c2c1)c1ccccn1 |
| 3.21 | 90.9% | COc1cc2nc(-c3ccccn3)[nH]c2cc1Cl |
